Measured values: ChEMBL document CHEMBL1142228, “Alternative chemical modifications reverse the binding orientation of a pharmacophore scaffold in the active site of macrophage migration inhibitory factor” (J Biol Chem, 2007)

Assays:
[1] = target: T1, Macrophage migration inhibitory factor (Homo sapiens, UniProt P14174); assay: Inhibition of MIF-mediated dopachrome tautomerase activity
T1 sequence (P14174 whole entry): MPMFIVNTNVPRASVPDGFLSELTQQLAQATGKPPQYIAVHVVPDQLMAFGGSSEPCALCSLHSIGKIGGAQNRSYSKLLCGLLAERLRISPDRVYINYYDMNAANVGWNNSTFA
How it was run: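 l-Dopachrome methyl ester substrate (2.4 mm prepared stock, from sodium periodate oxidation of l-3,4-dihydroxyphenylalanine methyl ester) added to recombinant MIF (50 nm) in 50 mm potassium phosphate, pH 6, 0.5 mm EDTA at room temperature.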

Mus musculus = assay: Increase in survival rate in cecal ligation and puncture-induced peritonitis mouse model administered twice a day after 24 hrs of sepsis induction at 3.5 mg/kg, ip for 3 days; type: functional; details: route intraperitoneal
How it was run: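 Mice anaesthetised with ketamine 100 mg/kg plus xylazine 8 mg/kg im. Cecum ligated below the ileocecal valve and punctured once with a 22-gauge needle. Post-surgery: Premaxin 0.5 mg/kg sc and saline 20 ml/kg sc. Dosing ip in 20% aqueous DMSO vehicle began 24 h post-CLP, twice daily for 3 days. n = 13 per group; survival followed 2 weeks.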

[2] = target: Transcription factor p65 (Mus musculus) (UniProt Q04207); assay: Inhibition of NF-kappaB activation in LPS-induced mouse RAW264.7 cells by electrophoretic mobility shift assay
Sequence of Transcription factor p65 (Mus musculus) (Q04207 whole entry, looked up): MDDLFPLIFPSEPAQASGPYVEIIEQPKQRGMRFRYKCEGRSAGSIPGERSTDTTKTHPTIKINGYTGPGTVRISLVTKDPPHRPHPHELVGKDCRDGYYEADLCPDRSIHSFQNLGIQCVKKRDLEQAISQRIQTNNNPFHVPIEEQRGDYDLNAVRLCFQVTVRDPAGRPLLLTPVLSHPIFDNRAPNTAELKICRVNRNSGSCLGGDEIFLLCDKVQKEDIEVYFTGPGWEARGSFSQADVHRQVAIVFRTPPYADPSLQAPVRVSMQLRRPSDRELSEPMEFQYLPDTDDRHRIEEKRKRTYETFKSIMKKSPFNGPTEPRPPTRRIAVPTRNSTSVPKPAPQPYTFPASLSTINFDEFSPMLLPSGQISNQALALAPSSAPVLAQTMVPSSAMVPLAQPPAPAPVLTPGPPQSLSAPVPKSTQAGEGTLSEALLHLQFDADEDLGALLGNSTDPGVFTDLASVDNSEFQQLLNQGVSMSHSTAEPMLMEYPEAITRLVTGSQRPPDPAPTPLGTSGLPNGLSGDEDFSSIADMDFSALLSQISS

Compound	IC50 [1] [µM]	survival at 3.5 mg/kg (Mus musculus) [%]	Activity [2]
O=C(O/N=C/c1ccc(O)cc1)C1CCCCC1		70	Dose-dependent effect
CC(C)(C)C(=O)O/N=C/c1ccc(O)cc1	113		
CC(C)C(=O)O/N=C/c1ccc(O)cc1	25		
O=C(O/N=C/c1ccc(O)cc1)C1CCC1	11		
CC(=O)O/N=C/c1ccc(O)cc1	147		
CCCCC(=O)O/N=C/c1ccc(O)cc1	14.5		

Now from value to molecule, other results behind:

IC50 [1] [µM]	Compound	survival at 3.5 mg/kg (Mus musculus) [%]	Activity [2]
7	O=C(O/N=C/c1ccc(O)cc1)c1ccccc1		
4	O=C(O/N=C/c1ccc(O)cc1)C1CCCC1		
7	CC(C)(C)CC(=O)O/N=C/c1ccc(O)cc1		
3	O=C(CCC1CCCCC1)O/N=C/c1ccc(O)cc1		
7	CC(C)CC(=O)O/N=C/c1ccc(O)cc1		
3.4	O=C(O/N=C/c1ccc(O)cc1)C1CC=CCC1 (stereo not drawn)		
